Key:
L1210 [1] = test: Antitumor activity against ip implanted L1210 leukemia in mice expressed as active dose range (1-5qd treatment schedule) required to produce increase in life span by >25% was determined; Range is 10-80; assay type: functional, Mus musculus
How it was run: (§1)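 DBA/2J mice, groups of 6 (23-28 g), were inoculated ip with 1 × 10^6 L1210 cells on day 0. Dosing was ip from 24 h, in 0.9% NaCl with 0.5% Tween-80 (sonicated solution or suspension). Mice were observed daily until death or day 45. Median survival T/C followed NCI protocols, and ILS = (T/C − 1) × 100. Active range means doses giving ILS ≥25%; optimal dose means greatest ILS.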

L1210 [2] = test: Antitumor activity was determined against the ip implanted L1210 leukemia in mice by 45-day survivors in mice at 40 mg/kg (treatment of 1-5qd schedule) dosage; assay type: functional, Mus musculus; conditions: route intraperitoneal
How it was run: (§2)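 DBA/2J mice in groups of 6 (wt 23-28 g) were inoculated ip with 1×10^6 L1210 cells on day 0. Dosing was ip from 24 h, in 0.9% NaCl with 0.5% Tween-80 (conjugates sonicated), across a range of doses. Mice were observed daily until death or 45 days. Median T/C was computed from survivors per NCI protocols, and ILS = (T/C − 1)×100.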

L1210 [3] = test: Antitumor activity was determined against the ic implanted L1210 lymphoid leukemia in mice by change in body weight at 300 mg/kg (1 qd treatment schedule) dosage
L1210 [4] = test: Antitumor activity was determined against the ic implanted L1210 lymphoid leukemia in mice by change in […] at 167 mg/kg (treatment of 1, 5, 9qd schedule) dosage; assay type: functional, Mus musculus
How it was run: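 DBA/2J mice, 6 per group (wt 26-32 g), inoculated ic with 1×10^5 L1210 cells on day 0. Dosing ip began 24 h after inoculation, with a sonicated solution or suspension in 0.9% NaCl containing 0.5% Tween-80, given over a range of doses. Animals were followed daily until death. Body weight change, median survival T/C, and %ILS = (T/C − 1) × 100 were computed from survivors per NCI protocols.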

L1210 [5] = test: Antitumor activity against ic implanted L1210 lymphoid leukemia in mice expressed as active dose range (1, 5, 9qd treatment schedule) required to produce increase in life span by >25% was determined; Range is 100-167; assay type: functional, Mus musculus
How it was run: (§3)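 DBA/2J mice, groups of 6 (26-32 g), got 1 × 10^5 L1210 cells ic on day 0. Dosing was ip starting 24 h later, as a sonicated solution or suspension in 0.9% NaCl with 0.5% Tween-80, over a wide dose range. Mice were followed daily until death. Median survival T/C was taken from survivors per NCI protocols, and ILS = (T/C − 1) × 100. Active range means doses giving ILS ≥25%; optimal dose means greatest ILS.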

L1210 [6] = test: Antitumor activity against ip implanted L1210 leukemia in mice expressed as active dose range (1-5qd treatment schedule) required to produce increase in life span by >25% was determined; Range is 40-80; assay type: functional, Mus musculus; how it was run: as §1
L1210 [7] = test: Antitumor activity was determined against the ic implanted L1210 lymphoid leukemia in mice by percent increase in life span at 167 mg/kg (treatment of 1, 5, 9qd schedule) dosage; assay type: functional, Mus musculus; how it was run: as §3
L1210 [8] = test: Antitumor activity was determined against the ip implanted L1210 leukemia in mice by percent increase in life span at 80 mg/kg (treatment of 1-5qd schedule) dosage; assay type: functional, Mus musculus; conditions: route intraperitoneal; how it was run: as §2
L1210 [9] = test: Antitumor activity was determined against the ip implanted L1210 leukemia in mice by percent median survival rate (treated/control) at 80 mg/kg (treatment of 1-5qd schedule) dosage; 25.5/7.0; assay type: functional, Mus musculus; conditions: route intraperitoneal
How it was run: (§4)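 DBA/2J mice, 23-28 g, in groups of 6, were inoculated ip with 1×10^6 L1210 cells on day 0. Dosing was ip starting 24 h later on the stated daily schedules. Conjugates were given as sonicated solutions and reference prodrugs as suspensions in 0.9% NaCl with 0.5% Tween-80. Mice were observed daily until death or 45 days. Median survival T/C was calculated from survivors per NCI protocols.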

L1210 [10] = test: Antitumor activity was determined against the ic implanted L1210 lymphoid leukemia in mice by percent increase in life span at 500 mg/kg (treatment of 1qd schedule) dosage
L1210 [11] = test: Antitumor activity was determined against the ic implanted L1210 lymphoid leukemia in mice by median survival time at 100 mg/kg (treatment of 1-5qd schedule) dosage; 22.0/7.0
L1210 leukemia (mouse) = test: Antitumor activity was determined against the ic implanted L1210 lymphoid leukemia in mice by percent median survival rate (treated/control) at 500 mg/kg (treatment of 1qd schedule) dosage; 23.0/7.0
L1210 [12] = test: Antitumor activity against ic implanted L1210 lymphoid leukemia in mice expressed as active dose range (1 qd treatment schedule) required to produce increase in life span by >25% was determined; Range is 200-500
P388 [13] = test: Antitumor activity was determined against the ip implanted P388 leukemia in mice by 45-day survivors in mice at 200 mg/kg (treatment of 1-5qd schedule) dosage; assay type: functional, Mus musculus; conditions: route intraperitoneal
How it was run: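 DBA/2J mice, 23-33 g, in groups of 6, were inoculated ip with 1×10^6 P388 cells on day 0. Dosing was ip from 24 h on the stated schedules, in 0.9% NaCl with 0.5% Tween-80 (sonicated solution or suspension). Survival was followed daily until death or 45 days. Median T/C was calculated from survivors per NCI protocols, with ILS = (T/C − 1) × 100.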

[14] = system: Small cell lung cancer cell line; test: Compound was tested for the inhibition of small cell lung cancer; assay type: functional, cell-based; conditions: Homo sapiens
How it was run: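 Human leukemia and solid tumor cells in culture were exposed to compound for 48 h. Viability was scored by trypan blue dye exclusion. IC50 (50% inhibition) was estimated from response curves of three separate experiments.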

L1210 [15] = test: Antitumor activity was determined against the ip implanted L1210 leukemia in mice by range in survival days at 400 mg/kg (treatment of 1qd schedule) dosage; Range is 15-29; assay type: functional, Mus musculus; conditions: route intraperitoneal; how it was run: as §4
L1210 [16] = test: Antitumor activity was determined against the ip implanted L1210 leukemia in mice by percent increase in life span at 100 mg/kg (treatment of 1-5qd schedule) dosage; assay type: functional, Mus musculus; conditions: route intraperitoneal; how it was run: as §2
P388 [17] = test: Antitumor activity was determined against the ip implanted P388 leukemia in mice by range in survival days at 67 mg/kg (treatment of 1,5,9qd schedule) dosage; Range is 21-31; assay type: functional, Mus musculus; conditions: route intraperitoneal

With `CCCCCCCCCCCCCCCC(=O)OC[C@H](COP(=O)(O)OP(=O)(O)OC[C@H]1O[C@@H](n2ccc(N)nc2=O)[C@@H](O)[C@@H]1O)OC(=O)CCCCCCCCCCCCCCC` the Active dose range (L1210 [1]) was 10 mg/kg/day, the Survivors (L1210 [2]) was 1 and the Weight change (L1210 [3]) was -0.88 g mouse-1.
For `CCCCCCCCCCCCCCCCOCC(COP(=O)(O)OP(=O)(O)OC[C@H]1O[C@@H](n2ccc(N)nc2=O)[C@@H](O)[C@@H]1O)OC(=O)CCCCCCCCCCCCCCC` (mixture of isomers), the Weight change (L1210 [4]) was -1.15 g mouse-1, the Active dose range (L1210 [5]) was 100 mg/kg/day and the Active dose range (L1210 [6]) was 40 mg/kg/day. The ILS (L1210 [7]) was 200, the ILS (L1210 [8]) was 264 and the T/C (L1210 [9]) was 25.5%. It also gave an ILS (L1210 [10]) of 229, a median survival time (L1210 [11]) of 22 days and a T/C (L1210 leukemia (mouse)) of 23%. The Active dose range (L1210 [12]) was 200 mg/kg/day.
With `Nc1ccn([C@@H]2O[C@H](CO)[C@@H](O)[C@@H]2O)c(=O)n1` [CYTARABINE] the Survivors (P388 [13]) was 0 and the IC50 [14] was > 100 µM.
`CCCCCCCCCCCCCCCCCCOCC(COP(=O)(O)OP(=O)(O)OC[C@H]1O[C@@H](n2ccc(N)nc2=O)[C@@H](O)[C@@H]1O)OC(=O)CCCCCCCCCCCCCCC` (mixture of isomers) gave a Range (L1210 [15]) of 15, an ILS (L1210 [16]) of 229 and a Range (P388 [17]) of 21.

Source: ChEMBL document CHEMBL1123247, “Nucleoside conjugates. 7. Synthesis and antitumor activity of 1-beta-D-arabinofuranosylcytosine conjugates of ether lipids” (J Med Chem, 1986)
